Assay: Toxicity liver stage against HepG2, at 10uM
Type: cell-based
Design: test concentration 10 uM, cell line HepG2-A16-CD81EGFP
Conditions: human, HepG2-A16-CD81EGFP cells; read-out: INHIBITION
How it was run: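 Uninfected HepG2-A16-CD81EGFP cells, 3 × 10^3 per well, 1536-well, plated on prespotted compound at 10 μM final, parasite-free screening media added to match infected plates; puromycin 10 μM positive, DMSO 0.5% negative; run in parallel with 48 h PbLuc assay at 37 °C, 5% CO2; viability by CellTiter-Glo luminescence, normalized to controls.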

Structure (SMILES)	cytotoxicity at 10 µM [%]
CC1(C)Cc2ccccc2-c2nc(NCCCO)[nH]c(=O)c21	3.57
Cc1cn2nc(N3CCCC3C(=O)N3CCN(C)CC3)sc2n1 (stereo not drawn)	-12.6
CCc1cnc(N2CC[C@@H]3CN(C(C)=O)CCO[C@@H]3C2)nc1	9.1
O=C(c1ccoc1)N1CC[C@@H]2[C@@H](CC1)OCCN2c1cccnc1	11.1
CCOCc1nn(CC2CC2)c2c1CN(C(=O)c1ccno1)CC2	1.99
COc1cc(N2CC[C@@H]3O[C@@H](c4ccnc(C)n4)C[C@H]3C2)ncn1	23.1
Fc1cccc(N2CCc3ncnc(C4CC4)c3CC2)c1	11.9
COCCn1cc(-c2cc(C(=O)N3CCCC3)c3ccccn23)nc1C	8.61
COc1cc(N2CC[C@H]3OCC[C@@]3(COc3nccc(C)n3)C2)ncn1	11.8
Cc1cc2nc(SCC(=O)N3CCOCC3)n(CCC(C)C)c(=O)c2[nH]1	10.8
CCc1cccc(-n2nnc(C(=O)O)c2-c2ccncc2)c1	7.77
Cn1nc(C(=O)N2CCOCC2)cc1C(=O)Nc1cc(Cl)cc(Cl)c1	27.9
CCc1noc(C2CCCCN2C(=O)c2ccc(C)o2)n1 (stereo not drawn)	14
CC(=O)N1CCN(CCCOc2ccccc2F)CC(C(N)=O)C1 (stereo not drawn)	-28.7
CNC(=O)c1cn[nH]c1C1(C)CCCN(Cc2nccn2C(C)C)C1 (stereo not drawn)	-2.73
COc1ccc(C2Nc3cc(Cl)ccc3C3=NCCN32)cc1CO (stereo not drawn)	-19.3
CC[C@@H]1C[C@H](C(F)(F)F)n2nc(C3CCN(S(=O)(=O)CC)CC3)cc2N1	-28.2
O=C1CO[C@H]2CN(Cc3ccccc3Br)C[C@@H]2N1	2.13
CN(CC1(O)CCN(c2ccccn2)C1)C(=O)Cc1ccsc1 (stereo not drawn)	-11.7
CCn1ncc(CN2C[C@@H]3CCCN3C[C@@H]2CCSC)c1C	-27.3
O=C1NC2(Cc3ccccc31)CN(CC1CCCC1)C2	7.58
CCCn1nnnc1CN(CC)CC1COc2ccccc2O1 (stereo not drawn)	13.3

Structure (SMILES)	cytotoxicity at 10 µM [%]
Cc1ccc(F)c(S(=O)(=O)NCc2cccc(CS(C)(=O)=O)c2)c1	-7.61
Cc1cnn(CC2CCCN2C(=O)CCc2ccco2)c1 (stereo not drawn)	-4.7
CC(C)OCc1cccc(NC(=O)N(C)Cc2ncnn2C)c1	4
OC1(CNC2CCN(Cc3ccncc3)CC2)CCc2ccccc21 (stereo not drawn)	-1.41
c1nc(N2CCCCC2Cn2cncn2)c2ccsc2n1 (stereo not drawn)	-2.49
COc1cccc(S(=O)(=O)CCN2CCCN(C(C)=O)CC2)c1	-10.4
O=C1CCOCCN1Cc1ccc(Cl)c(Cl)c1	3.3
Cc1ccc(-n2ccnc2-c2cn(C3CCNCC3)nn2)c(Cl)c1	3.07
Cc1cccc(N2CCN(CCC(=O)NCc3cnc(C)cn3)CC2)c1	-1.48
CC(C)CN1C(=O)CC[C@H]2CN(C(=O)Cn3ccccc3=O)CC[C@H]21	-7.37
Cc1cnn(C(C)C2CC2)c1NC(=O)c1ccc(Cn2cnnn2)cc1 (stereo not drawn)	-2.06
CC(C)[C@H]1CN(Cc2ccccc2C#N)C[C@@H]1NC(=O)C1CCOCC1	1.47
COc1ccc(NC2CCCN(Cc3cnc(N(C)C)s3)C2)cc1 (stereo not drawn)	0.88
Fc1cccc(Oc2ccc(CNCC3CNc4ccnn4C3)cn2)c1 (stereo not drawn)	-7.16
COC(=O)c1cccc(NC(=O)CCn2nc(-c3cccs3)oc2=O)c1	-8.13
Cc1ccc(N2CCCN(C(=O)C3(C#N)CCCCC3)CC2)nn1	-7.7
COc1ncccc1C(=O)N1CCCC(c2cc(C)[nH]n2)C1 (stereo not drawn)	-7.49
Cn1cc(C(=O)NC[C@H]2OC[C@@H]3CCN(C4CCOCC4)C[C@@H]32)cn1	8.01
CC(=O)N1CCc2ncn(C)c2C1C(=O)N1CCCC1 (stereo not drawn)	1.9
Cc1n[nH]c(C)c1CNCC(O)c1cccc(Cl)c1 (stereo not drawn)	4.91
O=C(c1ccsc1)N1CCc2onc(COc3ccccn3)c2C1	6.43

From ChEMBL document CHEMBL4513216, “Probing the Open Global Health Chemical Diversity Library for Multistage-Active Starting Points for Next-Generation Antimalarials” (ACS Infect Dis, 2020)
